Sampled rows, rich in hits. Any-hit rate of the full collection: about 4%.
TAAR1 ag: agonists of human TAAR1. hit rate 0.99% among 360,000. activation, % at 3 µM. AID 624467. Q96RJ0. CHO RD-HGA16 TAAR1, Fluo-8 calcium fluorescence; vehicle wells 0%, saturating PEA agonist 100%;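 active = activation above the mean activation of all test compounds in the run plus 3 SD, cut at about 38% in these data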
Target sequence (Q96RJ0 whole entry, looked up): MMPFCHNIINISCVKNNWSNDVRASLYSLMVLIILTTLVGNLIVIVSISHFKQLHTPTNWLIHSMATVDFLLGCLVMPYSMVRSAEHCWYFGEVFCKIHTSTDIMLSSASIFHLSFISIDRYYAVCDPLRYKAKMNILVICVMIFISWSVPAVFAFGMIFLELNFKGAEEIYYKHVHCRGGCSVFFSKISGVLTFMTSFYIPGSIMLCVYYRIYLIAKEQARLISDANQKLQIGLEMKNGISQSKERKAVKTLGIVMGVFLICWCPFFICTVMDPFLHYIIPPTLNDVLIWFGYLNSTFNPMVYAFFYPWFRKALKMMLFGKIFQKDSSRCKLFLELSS
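Test system: RD-HGA16 (CHO) cells co-expressing Gα16 and hTAAR1 | Doses: Single dose, 3 µM | Schedule: 17-24 h seeding, 75 min 37 °C dye, 30 min RT | Evaluation: % activation from peak over basal fluorescence ratio, DMSO-to-PEA scaled | Technique: Kinetic Fluo-8 calcium fluorescence | Benchmarks: Low control DMSO, high control PEA (EC100)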
NTR1 ag: activates human neurotensin receptor 1. P30989. NTR1-U2OS beta-arrestin-GFP spot imaging, agonist mode. activation, % at 20 µM. hit rate 0.17% among 330,000;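 active = activation at or above 40% of the spot to cytoplasm intensity ratio, with at least 20 cells analyzed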
CHO parental Ca: counter-screen for OX1R antagonists: effect in parental CHO cells | hit rate 0.63% among 330,000 | inhibition, % at 5.6 µM | parental CHO-K1, ATP-induced calcium, Fluo-8 fluorescence;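 active = inhibition above that plate's mean sample inhibition plus 3 SD, cut at about 26% in these data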
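Assay system – parental CHO cells · Reagent – ATP stimulus · Detection – intracellular calcium via Fluo-8 no-wash fluorescent dye · Evaluation – percent inhibition of ATP-evoked calcium rise, normalized to controls · Controls – ATP wells versus no-ATP DMSO wells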
TAAR1 antagonist: antagonists of human TAAR1. hit rate 1.5% among 360,000. CHO RD-HGA16 TAAR1, Fluo-8 calcium fluorescence, antagonist. AID 624466. Q96RJ0. inhibition, % at 3 µM;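 active = inhibition above a per-plate cutoff, the mean inhibition of test compounds on that plate plus 3 SD, cut at about 49% in these data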
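Test system – hTAAR1-expressing CHO RD-HGA16 cells, Gα16-coupled · Reagent – β-PEA at EC80 concentration, post-compound challenge · Compound dosing – 3 µM, single point · Timing – 140 s kinetic read after compound, 140 s after agonist · Detection – Fluo-8 intracellular calcium dye fluorescence, real-time kinetic reads · Control set – DMSO and EC80 PEA controls · Repeats – n of 1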
OX1R antag-1: blocks the human orexin 1 receptor; hit rate 1.8% among 330,000; OX1R-expressing cells, FRET antagonist read-out; inhibition, % at 6.6 µM; in the data active = inhibition mostly above about 38%, no sharp cut-off; inactive = mostly below about 40%
OX1R antag-2: blocks the human orexin 1 receptor | hit rate 0.43% among 330,000 | inhibition, % at 5 µM | O43613 | CHO/OX1R cells, Fluo-8 calcium fluorescence, orexin A;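 active = inhibition above its plate's threshold, mean inhibition of all tested compounds on the plate plus 3 SD, cut at about 37% in these data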
TAAR1 ag confirm: human TAAR1 agonism, confirmed; shares compounds with TAAR1 ag; CHO RD-HGA16 TAAR1, Fluo-8 calcium fluorescence; scaled: DMSO 0%, maximal phenethylamine 100%; activation, % at 3 µM; hit rate 82% among 2,400; AID 651783;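 active = activation above a cutoff set at the run's mean compound activation plus 3 SD, cut at about 39% in these data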
Ga16 nonsel ag: counter-screen for TAAR1 agonists: nonselective agonists in parental cells; shares compounds with TAAR1 ag; CHO-Ga16 parental, Fluo-8 calcium fluorescence; normalized to maximal ATP response, DMSO zero; activation, % at 3 µM; hit rate 50% among 2,400;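 active = activation above the run cutoff, the mean activation over all tested wells plus 3 SD, cut at about 12% in these data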
TAAR1 desens: TAAR1 response desensitization, agonist counter-screen | shares compounds with TAAR1 ag | CHO RD-HGA16 hTAAR1, Fluo-8 calcium, beta-PEA response inhibition | inhibition, % at 3 µM | hit rate 46% among 2,400 | AID 651951;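 active = inhibition above the run cutoff, the mean inhibition of all test compounds plus 3 SD, cut at about 49% in these data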;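 note: beta-PEA stimulus applied at its EC80; loss of beta-PEA calcium signal after compound pretreatment read as receptor desensitization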
Ga16 antag count: counter-screen for TAAR1 agonists: nonselective Ga16 antagonists | shares compounds with TAAR1 ag | CHO-Ga16 ATP-induced calcium, Fluo-8 fluorescence | inhibition, % at 3 µM | hit rate 39% among 2,400;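 active = inhibition above the plate's mean compound inhibition plus 3 SD, computed per plate, cut at about 22% in these data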
Hits are given with their value; – = inactive; · = not tested or not shown.

SMILES	TAAR1 ag	NTR1 ag	CHO parental Ca	TAAR1 antagonist	OX1R antag-1	OX1R antag-2	TAAR1 ag confirm	Ga16 nonsel ag	TAAR1 desens	Ga16 antag count
COc1ccc2c(c1)c(C(C)=O)c(C)n2C	–	–	–	–	–	–	·	·	·	·
COc1ccc(NC(=O)CSc2ccc3c4c(cccc24)C(=O)c2ccccc2-3)cc1	–	–	–	–	–	–	·	·	·	·
O=C(CSc1nnc2ccc(-c3cccnc3)nn12)Nc1ccc(F)cc1	–	–	–	–	–	–	·	·	·	·
Cc1ccc(C)c(S(=O)(=O)N2CCCC2CNC(=O)C(=O)NCc2ccccc2C)c1 (stereo unspecified)	–	–	–	–	–	–	·	·	·	·
CC(=O)Nc1cccc(C(=O)/C=C/c2ccc(N(C)C)cc2)c1	127	–	82	58	–	100	81	96	71	75
COc1ccc2c(OC)cc(=O)n(C)c2c1	68	–	–	–	–	–	–	–	–	–
O=C(Nc1cccc(N2C(=O)C=CC2=O)c1)c1cccs1	56.7	–	–	–	–	–	–	18.9	–	21.6
COC(=O)C1=C(C)N(Cc2ccc(C(F)(F)F)cc2)C(=NCC2CC2)NC1c1ccccc1C(F)(F)F (stereo unspecified)	–	·	·	–	·	·	·	·	·	·
CCOC(=O)c1cnc(SCc2nc(N)nc(Nc3ccc(C)cc3)n2)nc1N	–	–	–	–	–	–	·	·	·	·
O=C(Nc1ccc(Cl)c([N+](=O)[O-])c1)c1ccc(NCCCN2CCOCC2)c([N+](=O)[O-])c1	75	–	42	91	–	–	77	28	99	35
CCCCc1c(-c2ccccc2OC)ncn1CCc1ccccc1Cl	64	·	·	89	·	·	74	–	75	36
O=C(NCc1cc(C(F)(F)F)ccc1Cl)c1cccc2c1C(=O)c1ccc(N3CCCCC3)cc1S2(=O)=O	–	–	–	–	–	–	·	·	·	·
N#Cc1cccc(NC(=O)CSc2ccc3c4c(cccc24)C(=O)c2ccccc2-3)c1	86	·	59	87	–	75	47	57	73	77
CC1(C)OC(=O)C2=C(CC(CCc3ccccc3)OC2c2ccc(Cl)c(Cl)c2)O1 (stereo unspecified)	–	·	·	–	·	·	·	·	·	·
O=C(N[C@H](C(=O)N1CCC[C@H]1C(=O)NCCc1ccccc1Cl)C1CCCCC1)c1ccccc1	64	·	·	66	·	·	76	–	85	–
NC(N)=NN=C(c1ccc(F)cc1)c1ccc(C(F)(F)F)cc1	51	·	·	–	·	·	65	32	–	28
O=C1CCCCC1CCS(=O)(=O)NCc1ccccc1 (stereo unspecified)	–	·	·	–	·	·	·	·	·	·
O=C(Oc1ccc(Br)cc1C(=S)N1CCCC1)c1ccccc1F	94.3	–	–	56.9	–	–	–	–	–	–
Cc1cc(C(c2ccc(O)cc2)c2cc(C)c(O)cc2C)c(C)cc1O	113	–	–	85	–	–	131	77	78	41
CC(=O)Nc1ccc(Sc2ncccc2C(=O)Nc2ccc(F)cc2)cn1	174	–	72	104	–	101	150	113	106	89
O=C(Nc1ccc2c(c1)CCC2)C1CCN(c2c3c(nc4ncnn24)CCC3)CC1	–	–	–	–	–	–	·	·	·	·
Cc1ccc(SCC(=O)OCC(=O)N2CCN(C(=O)c3ccco3)CC2)c(C)c1	–	–	–	–	–	–	·	·	·	·
CCn1c(=O)c(C(=O)NNC(=O)c2ccccc2F)c(O)c2ccccc21	101.6	–	–	51.9	–	–	98.9	88.6	56.1	59.9
OC(CNC1CCCc2ccccc21)COc1ccc2ccccc2c1 (stereo unspecified)	69	–	–	–	–	–	100	28	70	31
c1ccc(Oc2ccc(-c3ccnc4nc(N5CCN(c6ccccc6)CC5)nn34)cc2)cc1	–	–	–	–	–	–	·	·	·	·
SMILES	TAAR1 ag	NTR1 ag	CHO parental Ca	TAAR1 antagonist	OX1R antag-1	OX1R antag-2	TAAR1 ag confirm	Ga16 nonsel ag	TAAR1 desens	Ga16 antag count
CCOC(=O)c1c(C)[nH]c(C)c1S(=O)(=O)NCCc1sccc1C	54	–	–	–	–	–	–	–	–	–
Cc1cccc(C(=O)NNC(=S)NC(=O)c2ccccc2)c1	169	–	37	107	–	62	133	105	92	75
Cc1cc(C)cc(NC(=O)N2CCc3ccccc3C2)c1	58	–	·	–	·	·	67	–	–	–
O=C(O)c1ccc(/C=N/Nc2ccc(F)cc2F)cc1	88	–	–	–	–	–	44	21	–	–
Cc1cccc(NS(=O)(=O)c2ccc(C3CCCCC3)cc2)c1	59	–	48	55	–	51	38	–	–	37
O=C(N/N=C/c1ccccc1[N+](=O)[O-])c1ccc2nc[nH]c2c1	–	–	–	–	–	–	·	·	·	·
O=C(/C=C/c1ccccc1)NC(=S)Nc1ccccc1	–	–	–	–	–	–	·	·	·	·
COc1ccc(CC(=O)O/N=C(\N)Cc2cccc3ccccc23)cc1OC	42.1	–	–	–	–	–	64.8	–	–	–
Cc1ccc(C(=O)N2CCC[C@@H]2C(=O)N2CCC[C@H]2C(=O)NCc2ccccc2)cc1C	–	·	·	–	·	·	·	·	·	·
CCCCCc1c(-c2ccc(F)cc2)ncn1CCc1ccccc1OC	–	·	·	–	·	·	·	·	·	·
N#Cc1ccccc1S(=O)(=O)N1CCN(C(=O)c2cc(=O)[nH]c3ccccc23)CC1	–	–	–	–	–	–	·	·	·	·
O=C1C(Cl)=C(NCCCN2CCOCC2)C(=O)c2ccccc21	–	·	·	–	·	·	·	·	·	·
Cc1ccc(S(=O)(=O)Cc2ccc(C(=O)N3CCc4ccccc4C3)o2)cc1	69.0	–	–	64.1	–	–	48.0	–	–	–
COc1ccc(/C=C2/SC(=O)N(CCC(=O)Nc3ccc(C)cc3)C2=O)cc1OC	–	–	–	–	–	–	·	·	·	·
O=C(CSc1nc2[nH]ncc2c(=O)n1-c1ccccc1)c1ccc2c(c1)OCCO2	75	–	–	58	–	–	67	21	50	27
CCN1C(=O)C(=O)N(CC(=O)c2[nH]c(C)c(C(C)=O)c2C)C1=O	–	–	–	–	–	–	·	·	·	·
COc1cc(OC)c2c(=O)cc(-c3cccnc3)oc2c1	–	·	–	–	–	–	·	·	·	·
